Only some compounds are listed: those with a hit (about 2.4% of all), similar ones and a draw of the others.
MT1-MMP act inh = blockers of MT1-MMP proenzyme processing, primary screen, HT1080 RFP-PRO-GFP cells, GFP/RFP fluorescence; GFP/RFP ratio fluorescence, overnight; percent of plate control window, DMSO zero; GFP/RFP ratio change, % at 20 µM; 360,000 tested, 0.061% active; AID 651647, 2012;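 active means GFP/RFP ratio change of at least 30% with cell ATP level not reduced by more than half and red fluorescence within 50% of control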
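system = RFP-PRO-GFP reporter HT1080 cells | dosing = 20 µM single dose, 1% DMSO | timing = overnight cell settling, then overnight compound exposure, 37 °C, 5% CO2 | read-out basis = GFP/RFP fluorescence ratio | controls = DMSO and RFP-L50D-GFP cell wells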
Myeloid diff MLP = induction of myeloid progenitor differentiation, primary screen, cell-based, flow cytometry, MLPCN library. ER-HoxA9 myeloid progenitors, lysozyme-GFP differentiation. calls only at 10 µM. 360,000 tested, 1% active. AID 624256, 2012;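 active means normalized GFP-positive differentiation at or above the plate's own cutoff, the solvent-only control mean plus 3 SD; inconclusive means no clear call, values can overlap the other calls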;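 further: cells exposed to compound for four days before flow analysis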
DAGLB inh = DAGLB lipase inhibitors, primary screen, biochemical, fluorescence, HTS; HEK293T DAGLB membrane lysate, EnzChek fluorogenic substrate; Diacylglycerol lipase-beta (Homo sapiens), Q8NCG7; 340,000 tested, 0.059% active; inhibition, % at 5.17 µM; AID 504411, 2011; in the data active means inhibition above about 34%;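 further: 0% = enzyme with vehicle and 100% = wells lacking enzyme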
Target sequence (Q8NCG7 whole entry, looked up): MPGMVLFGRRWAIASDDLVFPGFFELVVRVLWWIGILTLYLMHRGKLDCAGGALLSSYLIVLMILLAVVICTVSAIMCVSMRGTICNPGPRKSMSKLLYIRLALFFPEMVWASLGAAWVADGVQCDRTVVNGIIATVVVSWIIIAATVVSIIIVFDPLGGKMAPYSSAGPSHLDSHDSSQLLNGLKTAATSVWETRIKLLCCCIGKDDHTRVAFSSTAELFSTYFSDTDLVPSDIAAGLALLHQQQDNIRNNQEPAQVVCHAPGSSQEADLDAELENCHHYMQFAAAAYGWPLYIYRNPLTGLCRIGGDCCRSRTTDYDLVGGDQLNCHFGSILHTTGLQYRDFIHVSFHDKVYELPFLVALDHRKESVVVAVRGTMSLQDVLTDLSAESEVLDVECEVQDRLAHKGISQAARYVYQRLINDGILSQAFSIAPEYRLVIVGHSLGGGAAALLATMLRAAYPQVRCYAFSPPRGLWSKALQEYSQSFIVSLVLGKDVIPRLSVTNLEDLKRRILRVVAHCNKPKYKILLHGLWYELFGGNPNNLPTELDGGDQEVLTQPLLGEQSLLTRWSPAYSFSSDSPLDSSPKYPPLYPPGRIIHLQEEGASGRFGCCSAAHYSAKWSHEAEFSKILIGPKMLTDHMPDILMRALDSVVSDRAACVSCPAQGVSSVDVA
SENP1 FRET inh = human SENP1 catalytic domain inhibitors, primary screen, biochemical, FRET, uHTS. Sentrin-specific protease 1 (Homo sapiens), Q9P0U3. recombinant SENP1 catalytic domain, CyPet-SUMO1-YPet FRET cleavage. inhibition, % at 10 µM. 360,000 tested, 0.21% active;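 active means inhibition at least 30% at 10 µM, raw YFP signal under a set limit, fluorescence ratio 0.5 to 1.5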;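 further: 0% = enzyme with DMSO and 100% = no enzyme wells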
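material = recombinant human SENP1 catalytic domain, His6-tagged | quantity = 20 pM enzyme | reagent = 25 nM SUMO1 FRET substrate | compound dosing = 10 µM single point, 0.5% DMSO | timing = 50 min enzyme reaction, room temperature, light-protected | detection = FRET, CFP and YFP emission | control set = no-enzyme low, enzyme-DMSO high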
NRP1-CendR mod = modulators of CendR peptide binding to NRP-1, primary screen, biochemical, fluorescence polarization, uHTS. Neuropilin-1 (Homo sapiens), O14786. FAM-RPARPAR peptide binding to NRP-1. inhibition, % at 25 µM. 360,000 tested, 0.85% active. AID 602438, 2012;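 active means inhibition or corrected inhibition above about 18%, plus a signal ratio from 0.5 to 1.5, limit read from the data, passing the limit was not always enough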
MIN6 prolif = inducers of MIN6 beta-cell proliferation, primary screen, ATP luminescence, uHTS | MIN6 cells proliferation, ATPlite luminescence, 48 h; cells starved in 0.2% serum; 100% = growth in 10% serum | proliferation, % at 10 µM | 330,000 tested, 0.29% active;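 active means compounds whose signal lies at least 3.5 SD above the mean of all wells on their plate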;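 further: 0% = DMSO-treated cells in low-serum medium and 100% = 10% serum control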
Myeloid diff = inducers of myeloid progenitor differentiation, confirmation, cell-based, GFP/Mac1 flow cytometry, cherry pick 01. shares compounds with Myeloid diff MLP. ER-HoxA9 myeloid progenitors, GFP/Mac1 double-positive flow. calls only. 2,300 tested, 2% active. AID 651706, 2012;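 active means share of green or green-and-red cells above 9 and 9% in run 1 or 4 and 3% in run 2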
GFP autofluor = flagged as fluorescent in myeloid differentiation counter-screen | ER-HoxA9 myeloid progenitors, no estrogen, GFP autofluorescence flow cytometry; vehicle wells 0%, positive control 100% | fluorescence response, % (test concentration not listed) | AID 651707 | 2,300 tested, 7.4% active | shares compounds with Myeloid diff MLP;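 active means over 5% cells positive for green fluorescent reporter, or over 2% positive for both it and APC stain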;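 further: range taken on the double positive population between DMSO and positive control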
Numbers without * were called inactive; i = inactive; ? = inconclusive; / = no result shown; + = active, no number.

SMILES	MT1-MMP act inh	Myeloid diff MLP	DAGLB inh	SENP1 FRET inh	NRP1-CendR mod	MIN6 prolif	Myeloid diff	GFP autofluor
O=C(O)c1ccc(-c2ccc(/C=C3\NC(=O)N(Cc4ccc(Cl)cc4)C3=O)o2)cc1Cl	-7	i	6	-31	-55	1	/	/
COc1ccc(NC(=O)c2ccc([N+](=O)[O-])o2)cc1	11	+	-3	0	-14	-4	i	0
O=C(Nc1ccccc1)/C(=C/c1cccc(Br)c1)NC(=O)c1ccco1	-7	+	-1	-16	12	-1	i	0
COc1ccccc1Nc1nc2c(s1)CCC2	1	i	1	-8	2	-3	i	0
Cc1c(C(=O)C(C)C)n(C)c2ccccc12	-2	i	-9	-3	9	-2	i	0
O=C(CNC(=O)c1ccc(Br)o1)Nc1ccc(N2CCCCCC2)cc1	1	+	4	1	0	-1	i	0
CC(OC(=O)c1ccc2ncsc2c1)C(=O)Nc1cccc(Cl)c1 (stereo unspecified)	8	?	2	-34	6	2	/	/
Cn1c(N)c(C(=O)COC(=O)c2ccco2)c(=O)n(C)c1=O	-3	+	-1	-1	10	2	i	0
O=C(NCc1ccccc1Cl)C1CCCN(S(=O)(=O)c2cccc3nsnc23)C1 (stereo unspecified)	1	i	2	4	-3	-1	i	0
CCOC(=O)N1CCN(C(=O)CSCC(=O)Nc2nc(-c3ccc(C)cc3)cs2)CC1	7	i	-2	3	4	-4	i	0
C/C(=N\NC(=O)c1cccnc1)c1ccccc1	0	i	-3	1	11	-1	/	/
C[C@H](CO)N1C[C@H](C)[C@H](CN(C)S(=O)(=O)c2ccccc2F)OCc2cnnn2CCCC1=O	2	i	1	1	3	/	/	/
CCCC[C@@H]1CNC(=O)C(=O)N1CC1CCCCC1	7	i	/	-2	-10	/	/	/
CC(OC(=O)c1cccc(-n2cnnn2)c1)C(=O)c1ccccc1 (stereo unspecified)	0	i	4	2	8	2	/	/
COCCN1C(=O)CN(S(C)(=O)=O)CC1(C)C(=O)NC(C)C (stereo unspecified)	16	i	/	-2	5	/	/	/
Nc1ccc(N2CCN(c3ccc(F)cc3)CC2)cc1	-5	+	27	3	7	-3	i	0
CCC(C(=O)NC1CCCCCC1)n1nc(C)c2c(C)n(-c3ccccc3)nc2c1=O (stereo unspecified)	0	i	1	0	-3	-1	/	/
CCOC(=O)C1(Nc2nccs2)Sc2ccccc2NC1=O (stereo unspecified)	-4	+	0	1	-5	-3	i	0
CCN(C(=O)CN1CCc2ccccc21)c1c(N)n(Cc2ccccc2)c(=O)[nH]c1=O	-6	i	0	-61	-57	0	i	0
CC(Sc1ccccc1)C(=O)NNC(=O)c1csc(N2CCOCC2)n1 (stereo unspecified)	-3	i	1	1	-5	2	/	/
C=CCNc1nc(-c2ccc(Cl)cc2)cs1	3	i	-5	3	7	-5	/	/
